# According to ChEMBL document CHEMBL3085645, “Design, synthesis and biological evaluation of phosphorodiamidate prodrugs of antiviral and anticancer nucleosides” (Eur J Med Chem, 2013):
# Tests used:
# [1] = system: Huh-7; test: Cytotoxicity against human HuH7 cells; format: cell-based
# [2] = system: Hepatitis C virus; test: Antiviral activity against Hepatitis C virus genotype 1b infected in human HuH7 cells assessed as inhibition of viral replication; format: functional, organism-based, Hepacivirus hominis
# [3] = system: Human immunodeficiency virus 2; test: Antiviral activity against HIV2 ROD infected in human CEM cells assessed as virus-induced giant cell formation after 4 days by microscopic analysis; format: functional, organism-based; settings: Human immunodeficiency virus 2, ISOLATE ROD, CCRF-CEM, 96 h
# Procedure, shortened: (§1)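 CEM cells (∼3 × 10^5 cells/cm3) infected with 100 CCID50/mL of HIV-1(IIIB) or HIV-2(ROD), seeded into wells with compound dilutions. Giant cell formation examined microscopically after 4 days at 37 °C.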
# [4] = system: CCRF-CEM; test: Cytostatic activity against human CEM cells assessed as growth inhibition after 3 days by particle counting analysis; format: functional, cell-based; settings: 72 h
# Procedure, shortened: (§2)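 Tumor cells seeded and exposed to a range of compound concentrations. Cell number counted with a particle counter after 2 days (L1210, L1210/TK) or 3 days (CEM, CEM/TK, HeLa, HeLa TK, Caco-2, Colo-320).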
# [5] = system: CCRF-CEM; test: Cytotoxicity against human CEM cells; format: cell-based
# [6] = system: Human immunodeficiency virus 1; test: Antiviral activity against HIV1 3B infected in human CEM cells assessed as virus-induced giant cell formation after 4 days by microscopic analysis; format: functional, organism-based; settings: Human immunodeficiency virus 1, 3B, CCRF-CEM, 96 h; procedure, shortened: as §1
# [7] = system: HeLa; test: Cytostatic activity against human HeLa cells assessed as growth inhibition after 3 days by particle counting analysis; format: functional, cell-based; settings: 72 h; procedure, shortened: as §2
# [8] = system: L1210; test: Cytostatic activity against mouse L1210 cells assessed as growth inhibition after 2 days by particle counting analysis; format: functional, cell-based; settings: L1210, 48 h; procedure, shortened: as §2
# [9] = system: HeLa; test: Cytostatic activity against thymidine kinase-deficient human HeLa cells assessed as growth inhibition after 3 days by particle counting analysis; format: functional, cell-based; settings: 72 h; procedure, shortened: as §2
# [10] = system: Felid alphaherpesvirus 1; test: Antiviral activity against Feline herpesvirus infected in cat CRFK cells assessed as inhibition of virus-induced cytopathicity; format: functional, organism-based; settings: Felid alphaherpesvirus 1, CRFK
# [11] = system: Human alphaherpesvirus 1; test: Antiviral activity against Herpes simplex virus 1 KOS infected in HEL cells assessed as inhibition of virus-induced cytopathicity; format: functional, organism-based; settings: Human alphaherpesvirus 1, KOS
# [12] = system: Human alphaherpesvirus 1; test: Antiviral activity against acyclovir-resistant thymidine kinase-deficient Herpes simplex virus 1 KOS infected in HEL cells assessed as inhibition of virus-induced cytopathicity; format: functional, organism-based; settings: Human alphaherpesvirus 1, KOS
# [13] = Cytotoxicity against HEL cells; format: cell-based; settings: human
# [14] = system: Human alphaherpesvirus 2; test: Antiviral activity against Herpes simplex virus 2 G infected in HEL cells assessed as inhibition of virus-induced cytopathicity; format: functional, organism-based; settings: Human alphaherpesvirus 2, strain G
# [15] = system: MT4; test: Cytotoxicity against human MT4 cells assessed as cell viability by propidium iodide staining-based cell counting analysis
# Procedure, shortened: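 MT-4 cultures, untreated or treated, were counted on an automated cell counter. Total and dead cells were enumerated by propidium iodide-based assay.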
# [16] = system: Human immunodeficiency virus 1; test: Antiviral activity against HIV1 infected in human MT4 cells assessed as p24 production after 3 days; settings: Human immunodeficiency virus 1, MT4, 72 h
# [17] = system: CCRF-CEM; test: Cytostatic activity against thymidine kinase-deficient human CEM cells assessed as growth inhibition after 3 days by particle counting analysis; format: functional, cell-based; settings: 72 h; procedure, shortened: as §2
# [18] = system: COLO 320; test: Cytostatic activity against human COLO320 cells assessed as growth inhibition after 3 days by particle counting analysis; format: functional, cell-based; settings: COLO 320, 72 h; procedure, shortened: as §2
# [19] = system: L1210; test: Cytostatic activity against thymidine kinase-deficient mouse L1210 cells assessed as growth inhibition after 2 days by particle counting analysis; format: functional, cell-based; settings: L1210, 48 h; procedure, shortened: as §2
# [20] = system: Caco-2; test: Cytostatic activity against human Caco2 cells assessed as growth inhibition after 3 days by particle counting analysis; format: functional, cell-based; settings: Caco-2, 72 h; procedure, shortened: as §2
smiles,measurement,setting,value
CCOc1nc(N)nc2c1ncn2[C@@H]1O[C@H](COP(=O)(N[C@@H](C)C(=O)OCC(C)(C)C)N[C@@H](C)C(=O)OCC(C)(C)C)[C@@H](O)[C@@]1(C)F,CC50,"[1]; human, huh-7, read-out: CC50",73 µM
same,EC50,"[2]; Huh-7, read-out: EC50",0.05 µM
CCOc1nc(N)nc2c1ncn2[C@@H]1O[C@H](COP(=O)(N[C@H](C)C(=O)OCC(C)(C)C)N[C@H](C)C(=O)OCC(C)(C)C)[C@@H](O)[C@@]1(C)F,CC50,"[1]; human, huh-7, read-out: CC50",> 100 µM
same,EC50,"[2]; Huh-7, read-out: EC50",0.23 µM
C[C@H](NP(=O)(N[C@@H](C)C(=O)OCc1ccccc1)OC[C@@]1(N=[N+]=[N-])O[C@@H](n2ccc(=O)[nH]c2=O)[C@H](O)[C@@H]1O)C(=O)OCc1ccccc1,CC50,"[1]; human, huh-7, read-out: CC50",> 100 µM
same,EC50,"[2]; Huh-7, read-out: EC50",> 40 µM
C[C@H](NP(=O)(N[C@@H](C)C(=O)OCC(C)(C)C)OC[C@@]1(N=[N+]=[N-])O[C@@H](n2ccc(=O)[nH]c2=O)[C@H](O)[C@@H]1O)C(=O)OCC(C)(C)C,CC50,"[1]; human, huh-7, read-out: CC50",> 100 µM
same,EC50,"[2]; Huh-7, read-out: EC50",22 µM
C[C@H](NP(=O)(N[C@@H](C)C(=O)OCc1ccccc1)OC[C@@]1(N=[N+]=[N-])O[C@@H](n2ccc(N)nc2=O)[C@H](O)[C@@H]1O)C(=O)OCc1ccccc1,CC50,"[1]; human, huh-7, read-out: CC50",> 100 µM
same,EC50,"[2]; Huh-7, read-out: EC50",> 40 µM
C[C@H](NP(=O)(N[C@@H](C)C(=O)OCC(C)(C)C)OC[C@@]1(N=[N+]=[N-])O[C@@H](n2ccc(N)nc2=O)[C@H](O)[C@@H]1O)C(=O)OCC(C)(C)C,CC50,"[1]; human, huh-7, read-out: CC50",72 µM
same,EC50,"[2]; Huh-7, read-out: EC50",> 40 µM
C[C@H](NP(=O)(N[C@@H](C)C(=O)OCc1ccccc1)OC[C@H]1O[C@@H](n2cnc(C(N)=O)n2)[C@H](O)[C@@H]1O)C(=O)OCc1ccccc1,CC50,"[1]; Homo sapiens, Huh-7, read-out: EC50 (the source's name)",> 100 µM
same,EC50,"[2]; Huh-7, read-out: EC50",> 100 µM
C[C@H](NP(=O)(N[C@@H](C)C(=O)OCC(C)(C)C)OC[C@H]1O[C@@H](n2cnc(C(N)=O)n2)[C@H](O)[C@@H]1O)C(=O)OCC(C)(C)C,CC50,"[1]; human, huh-7, read-out: ED50 (the source's name)",> 100 µM
same,EC50,"[2]; Huh-7, read-out: ED50 (the source's name)",> 100 µM
Nc1nc(NC2CC2)c2ncn([C@H]3C=C[C@@H](CO)C3)c2n1 [ABACAVIR],EC50,[3],18 µM
same,IC50,[4],> 250 µM
same,CC50,[5],> 250 µM
same,EC50,[6],23 µM
same,IC50,[7],170 µM
same,IC50,[8],> 250 µM
NC(=O)c1ncn([C@@H]2O[C@H](CO)[C@@H](O)[C@H]2O)c1N [ACADESINE],IC50,[9],≥ 250 µM
same,IC50,[4],210 µM
same,EC50,[10],> 100 µM
same,EC50,[11],> 100 µM
same,EC50,[12],> 100 µM
same,MCC,[13],> 100 µM
same,IC50,[7],165 µM
same,IC50,[8],≥ 250 µM
same,EC50,[14],> 100 µM
Nc1nc2c(ncn2COCCO)c(=O)[nH]1 [ACYCLOVIR],CC50,[15],> 250 µM
same,EC50,[10],> 100 µM
same,EC50,[11],0.23 µM
same,EC50,[12],23 µM
same,MCC,[13],> 100 µM
same,EC50,[16],> 250 µM
CCCCCc1ccc(-c2cc3cn([C@H]4C[C@H](O)[C@@H](CO)O4)c(=O)nc3o2)cc1 [CF1743],MCC,[13],≥ 20 µM
Nc1ccn([C@@H]2CS[C@H](CO)O2)c(=O)n1 [LAMIVUDINE],IC50,[9],> 250 µM
same,EC50,[3],0.18 µM
same,IC50,[17],> 250 µM
same,IC50,[4],> 250 µM
same,CC50,[5],> 250 µM
same,IC50,[18],> 250 µM
same,EC50,[6],0.099 µM
same,IC50,[19],> 250 µM
same,IC50,[7],> 250 µM
same,IC50,[8],> 250 µM
same,IC50,[20],> 250 µM
Cc1cn([C@H]2C=C[C@@H](CO)O2)c(=O)[nH]c1=O [STAVUDINE],IC50,[9],> 250 µM
same,EC50,[3],0.58 µM
same,IC50,[17],> 250 µM
same,IC50,[18],159 µM
same,EC50,[6],0.39 µM
same,IC50,[19],≥ 250 µM
same,IC50,[7],> 250 µM
same,IC50,[20],> 250 µM
Cc1cn([C@H]2C[C@H](N=[N+]=[N-])[C@@H](CO)O2)c(=O)[nH]c1=O [ZIDOVUDINE],EC50,[3],0.067 µM
same,CC50,[5],> 250 µM
same,EC50,[6],0.012 µM
